# Bioassay records (PubChem BioAssay)
# Compounds with a hit are over-represented: about 1.9% of the library has one in this group of screens.
# SK-BR-3 tox 24h: SK-BR-3 proliferation inhibitors, primary screen, cell-based, human, 24 h | SK-BR-3 viability, CellTiter-Glo ATP luminescence; stronger effect = lower value | viability, % at 10 µM | hit rate 0.47% among 41,000 | AID 847, 2007;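 active means viability at or below the median of all test compounds minus 3 SD, in both replicates if run twice, cut at about 45% in these data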;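 further: 100% = median untreated cell wells and 0% = median positive control drug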
# Htt clearance: clearance of mutant huntingtin inclusions, primary screen, imaging, HeLa Exon1htt(103Q)mCFP, confocal imaging; aggregate imaging; zero = plate's median compound well; inhibition, % at 1.5 µM; hit rate 0.42% among 47,000;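 active means inhibition of aggregate fluorescence above about 70%, also judged a hit by eye on the cell image, limit read from the data, passing the limit was not always enough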;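 further: cells exposed to compound for three days before fixation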
# Her2 expr inh: inhibitors of Her2 protein expression, primary screen, SKBR-3 cells, AlphaScreen, 66K library; hit rate 0.69% among 65,000; Receptor tyrosine-protein kinase erbB-2 (Homo sapiens), P04626; HER2 level % of control, % at 10 µM; SKBR-3 HER2 protein level, 18-24 h; stronger effect = lower value;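 active means HER2 level under 5% of the carrier-only control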;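 further: 100% = DMSO carrier and 0% = 500 nM PU-H71 HSP90 inhibitor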
# HEK293 NFkB inh: inhibitors of PMA/ionomycin-induced NF-kB reporter, primary screen, antigen receptor NF-kB inhibitor project, cell-based, HEK-293 luciferase reporter, luminescence | hit rate 0.21% among 62,000 | inhibition, % at 3 µM | HEK-293 NF-kB luciferase reporter;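 active means inhibition above the mean of all tested compounds plus 3 SD, cut at about 40% in these data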;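 further: 0% = stimulated DMSO wells and 100% = 10 µM reference inhibitor 5653914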
#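 Timing: 1 h pretreatment, 16 h stimulation, 37 °C; system: HEK-293 cells with stable firefly luciferase reporter driven by four HIV NF-kB elements; doses: 3 µM once, 0.30% DMSO; measured by: luciferase luminescence; control set: DMSO and 10 µM reference inhibitor; repeats: single test; reagent: PMA plus ionomycin mix as NF-kB-activating stimulus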
# Jurkat tox 60K: cytotoxicity toward Jurkat T cells, primary screen, cytotoxicity control, cell-based, Jurkat E6.1, 60K MLSMR library; inhibition, % at 4 µM; hit rate 1.2% among 56,000; Jurkat E6.1 viability, ATP luminescence, 48 h;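 active means inhibition above the mean inhibition of all tested compounds plus 3 SD, cut at about 28% in these data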
# * = called active by the depositor; ? = inconclusive; . = no result given.
SMILES,SK-BR-3 tox 24h,Htt clearance,Her2 expr inh,HEK293 NFkB inh,Jurkat tox 60K
O=C(Nc1nc(-c2ccccn2)cs1)c1ncc(Cl)c(Cl)c1Cl,.,39.0,.,.,.
CCOc1cc(S(=O)(=O)NCCc2cccc(C)c2)c(OCC)cc1-n1cnnn1,83.3,42.5,3.6*,10.2,1.5
O=C1CCCN1c1ccc(S(=O)(=O)Nc2ccc3c(c2)OCCO3)cc1,88.7,.,100.7,29.0,82.0*
CCOC(=O)c1c(NC(=O)CSc2nnnn2CC)sc(C)c1C,93.5,17.6,13.9,22.0,-0.7
O=c1[nH]c(NCc2ccccc2)nc2c1CCCC2,97.2,.,102.9,1.7,-3.0
O=C(CC1Oc2ccccc2NC1=O)NCc1ccccc1 (configuration not stated),.,.,91.3,8.8,3.7
O=S(=O)(Nc1ccc2c(c1)OCCO2)c1ccc(F)cc1,.,-178.4,.,.,.
O=C(NC1CCCCC1)c1nc2c(nnn2Cc2ccccc2Cl)c(=O)[nH]1,96.2,73.7*,66.1,7.4,-3.5
CC1CCN(CCCNC(=O)c2cc3sccc3n2C)CC1,42.0*,.,88.8,18.7,-2.1
CCOC(=O)N1CCN(C(=O)CS(=O)(=O)c2cn(Cc3ccccc3Cl)c3ccccc23)CC1,.,27.0,.,.,.
O=C(CSc1nc2ccccc2c(=O)[nH]1)N1CCOCC1,24.0*,.,117.8,2.4,4.7
O=C1NC2(CCCC2)N=C1c1ccc(Cl)cc1,.,24.0,91.5,-4.3,6.7
O=C(O)c1cccnc1SCCc1ccccc1,97.3,-6.2,.,-24.1,-0.5
Cc1ccc(-c2cnc(NC(=O)CCC(=O)N3CCCCC3)n2C)cc1,76.4,3.4,85.2,65.0*,3.4
CC(=O)CC1OC(=O)C(Br)=C1NCc1ccccc1 (configuration not stated),145.0,19.1,24.9,10.0,48.8*
CCCCNC(=O)CCC(=O)Nc1ncc(-c2ccc(C)cc2)n1C,98.8,19.2,95.2,-4.8,-3.2
C#CCn1c(=NC(=O)c2ccc(Br)s2)sc2cccc(OC)c21,.,-22.2,.,.,.
COc1ccccc1-c1cc(C(F)(F)F)nc(S(=O)(=O)CCCC(=O)Nc2cc(C)on2)n1,97.4,.,-16.3*,24.9,-0.2
COc1ccc(NC(=O)c2cnc3ccccn3c2=O)cc1OC,.,.,122.8,-1.7,-5.5
COC(=O)c1ccccc1NC(=O)Cn1c(-c2nonc2N)nc2ccccc21,79.2,-163.3,67.9,33.6,61.1*
COc1cc(SC)ccc1C(=O)Nc1ccc(S(=O)(=O)N2CCCC2)cc1,.,.,57.2,-0.3,-1.0
COc1ccccc1CNC(=O)c1cc2sccc2n1C,.,.,101.1,1.9,-5.1
O=C(Nc1nc(-c2ccccn2)cs1)c1ccc(S(=O)(=O)N2CCCCC2)cc1,83.5,.,65.6,30.6,54.3*
CN=CC1=C(O)c2ccccc2C1=O,108.6,.,85.5,-3.5,2.5
Cc1nc(C)c(C(=O)Nc2ccc(Oc3ccccc3)cc2)o1,.,.,69.0,19.6,29.5*
SMILES,SK-BR-3 tox 24h,Htt clearance,Her2 expr inh,HEK293 NFkB inh,Jurkat tox 60K
O=C(Nc1nc(-c2ccccn2)cs1)c1ccc(Cl)s1,.,.,74.2,7.8,48.4*
CNc1cc(C)nc(-n2nc(C)cc2C)n1,88.9,-18.2,100.9,7.3,3.6
Cc1nc(C)c(-c2csc(NCc3ccco3)n2)s1,.,.,130.3,8.1,-0.8
Cc1noc(C)c1CSc1nc2ccccc2nc1NS(=O)(=O)c1ccc(Cl)cc1,.,.,44.8,24.1,76.1*
Cc1nc2ccccn2c1-c1csc(NCc2ccco2)n1,75.7,6.7,82.6,9.6,31.5*
COc1cc(-c2nc(-c3ccc(NC(=O)c4ccc5c(c4)OCO5)cc3)no2)cc(OC)c1OC,?,9.0,-3.3*,12.4,4.9
CCOc1ccc2nc(NC(=O)Nc3cccs3)sc2c1,.,.,59.7,-48.6,-4.5
COc1ccc(CC(=O)Nc2ccc(-c3noc(-c4cc(OC)c(OC)c(OC)c4)n3)cc2)cc1,.,.,109.0,14.0,.
O=C1C(C2=C(O)c3ccccc3C2=O)=Nc2ccccc21,.,.,-16.2*,7.1,-5.0
N#CC(C#N)=c1ccc2c(c1)NC1(CCCCC1)N=2,51.8,-45.6,-26.1*,26.1,42.4*
O=C(c1ccccc1-c1ccccc1)N1CCN(c2ccccn2)CC1,88.1,.,106.3,25.3,83.8*
CCOC(=O)C1CCCN(C(=O)c2cc3c(-c4cccc(OC)c4)nn(C)c3s2)C1 (configuration not stated),.,.,115.4,7.1,79.1*
COc1ccc(-n2nnc3c(SCC(=O)NCC4CCCO4)ncnc32)cc1 (configuration not stated),.,3.5,-0.9*,2.1,7.6
CCOc1ccc(-c2cc(CCCC(=O)Nc3cc(OC)ccc3OC)no2)cc1,.,.,114.7,22.8,.
CCn1nnnc1SCC(=O)c1ccc(C)cc1,.,-99.4,.,.,.
COc1ccc2nc(C)c(C(=O)OCCN(C)C)cc2c1,103.8,.,97.2,-5.4,-0.4
Cc1ccc(-c2nnn(CCC(=O)NC3CCCC3)n2)cc1,87.8,.,97.2,-2.4,0.0
CCc1nnc(NC(=O)CSc2nc3cccnc3n2C2CCCCC2)s1,85.0,41.0,72.7,-25.4,29.4*
Nc1c(C(=O)NCCN2CCOCC2)c2nc3ccccc3nc2n1-c1ccc2c(c1)OCO2,82.5,.,104.5,11.6,-11.7
COc1ccccc1-c1cc(C(F)(F)F)nc(S(=O)(=O)CCCC(=O)N2CCCCC2C)n1 (configuration not stated),37.7*,-75.3,-17.1*,24.6,58.1*
CCOC(=O)c1c(C)c(C(=O)Nc2cc(F)ccc2F)c(C)n1C,.,.,45.0,16.8,40.0*
CCOc1cc(N2CCOCC2)c(OCC)cc1NS(=O)(=O)c1ccc(Cl)s1,.,.,64.0,12.5,69.2*
Cc1ccc(Cl)cc1N1CCN(C(=O)COc2ccc(S(=O)(=O)NC(C)C)cc2)CC1,.,.,29.2,27.0,54.1*
CCCCOCCCNC(=O)CN1C(=O)c2ccccc2C1=O,96.3,-9.6,-20.6*,.,.
CC1CCCCN1CC(=O)Nc1sc2c(c1C#N)CCC2 (configuration not stated),.,-36.0,68.0,-1.5,-0.1
SMILES,SK-BR-3 tox 24h,Htt clearance,Her2 expr inh,HEK293 NFkB inh,Jurkat tox 60K
O=S(=O)(Nc1ccc2c(c1)CCC2)c1cccs1,.,.,-26.2*,9.6,10.3
CCN(CC)C(=O)CSc1ncnc2c1nnn2-c1ccc(OC)cc1,.,31.9,80.7,14.1,4.3
CCOC(=O)c1[nH]c(C)c(C(=O)Nc2ccc(C)c(F)c2)c1C,.,.,87.7,-12.6,49.3*
Cn1c(C(=O)NCCc2c[nH]c3ccccc23)cc2sccc21,.,.,93.2,6.4,61.5*
O=C1CCc2nc3sc4c(c3c(=O)n2N1)CCCC4,85.5,84.0*,109.9,-0.5,-7.3
COc1ccc(C(=O)N[C@H]2COC(C)(C)O[C@H]2c2ccccc2)cc1,79.1,-32.7,130.2,12.4,-1.6
